The values that follow come from ChEMBL document CHEMBL1177856, “Synthesis and cytotoxic activity of fluorinated analogues of Goniothalamus lactones. Impact of fluorine on oxidative processes” (Eur J Med Chem, 2010).

Experiment [1] relates to HT-29. The experiment can be described thus: Cytotoxicity against human HT-29 cells after 24 hrs. The following applies: HT-29, 24 h.
The test system of experiment [2] is A549. The experiment is described as follows: Cytotoxicity against human A549 cells after 24 hrs. The following applies: A549, 24 h.
The subject of experiment [3] is KB. The experiment can be described thus: Cytotoxicity against human KB cells after 24 hrs.
Experiment [4] has as its system MCF7. The experiment is described as follows: Cytotoxicity against human MCF7 cells after 24 hrs. The following applies: MCF7, 24 h.
The test system of experiment [5] is HepG2. The experiment is described as follows: Cytotoxicity against human HepG2 cells after 24 hrs. The following applies: HepG2, 24 h.
For a further experiment, the system named is MDA-MB-231. The experiment is described as follows: Cytotoxicity against human MDA-MB-231 cells. In kind it is functional, cell-based.
Experiment [6] in a line: Cytotoxicity against human Hep3B cells. It is filed as functional, cell-based, Hep 3B2.
The test system of another experiment is P388. The experiment is described as follows: Cytotoxicity against mouse P388 cells. In kind it is functional, cell-based.
Another experiment relates to WEHI-164. The experiment is described as follows: Cytotoxicity against mouse WEHI164 cells. In kind it is functional, cell-based.
Experiment [7] concerns MCF7. The experiment can be described thus: Cytotoxicity against human MCF7 cells after 24 hrs. It is filed as functional, cell-based. The following applies: MCF7, 24 h. In short, it runs like this:
(§1)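 Cell growth inhibition assay on human cancer lines KB, MCF-7, HT29, HepG2 and A549. IC50 is defined as the concentration that inhibits cell growth by 50%.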

In experiment [8] the test system is HepG2. The experiment is described as follows: Cytotoxicity against human HepG2 cells after 24 hrs. In kind it is functional, cell-based. The following applies: HepG2, 24 h. An outline of the steps:
as §1

Experiment [9] has as its system HT-29. The experiment can be described thus: Cytotoxicity against human HT-29 cells after 24 hrs. It is filed as functional, cell-based. The following applies: HT-29, 24 h. In short, it runs like this: as §1
Experiment [10] concerns A549. The experiment is described as follows: Cytotoxicity against human A549 cells after 24 hrs. It is filed as functional, cell-based. The settings on record: A549, 24 h. An outline of the steps: as §1
Experiment [11] deals with KB. The experiment can be described thus: Cytotoxicity against human KB cells after 24 hrs. In kind it is functional, cell-based. An outline of the steps:
as §1

With `O=C1C=CCC(/C=C/C(F)(F)F)O1` (racemic), the IC50 in the experiment on HT-29 [1], with A549 [2], with KB [3], with MCF7 [4] and in the experiment on HepG2 [5] was above 10 µM each time.
As to `O=C1C=CC[C@H](/C=C/c2ccccc2)O1` [GONIOTHALAMIN], the IC50 in the experiment on MDA-MB-231 was determined as 5.4 µM; in experiment [6] it was 5.4 µM; in the experiment on P388, 3.8 µM; with WEHI-164, 8.5 µM; in the experiment on MCF7 [7] it was 4.5 µM; in the experiment on HepG2 [8], 1.6 µM.
With `O=C1C=C[C@H](O)[C@H]([C@H](O)[C@H](OC(=O)/C=C/C(F)(F)F)c2ccccc2)O1`, the IC50 in the experiment with HT-29 [9] worked out at 4.5 µM; in the experiment with A549 [10], 3 µM; with KB [11], 1.4 µM; in the experiment on MCF7 [7], 1.6 µM; with HepG2 [8] it was 1.8 µM.
As for `O=C1C=CCC(/C=C/c2ccccc2)O1` (racemic), the IC50 in the experiment with MDA-MB-231 came out at 5.4 µM; with HT-29 [9] it was 10.1 µM; in experiment [6] it was 5.4 µM; in the experiment with A549 [10], 9.1 µM; with KB [11], 3 µM; in the experiment with P388, 3.8 µM. Besides, the results for the concentration for half-maximal inhibition (IC50) with WEHI-164, in the experiment on MCF7 [7] and in the experiment with HepG2 [8] were 8.5 µM, 3.5 µM and 2.4 µM, respectively.
As for `O=C1C=C[C@H](O)[C@H]([C@H](O)[C@H](OC(=O)/C=C/c2ccccc2)c2ccccc2)O1` [HOWIINOL A], the IC50 in the experiment on HT-29 [9] came to 2.6 µM; in the experiment on A549 [10], 1.5 µM; with KB [11] it was 0.9 µM; in the experiment on MCF7 [7] it was 1.1 µM; in the experiment on HepG2 [8] it was 1.6 µM.

A word on the IC50: it is the point on the concentration scale where inhibition reaches its midpoint. Low values mean greater potency in that assay, high ones weaker potency in that assay.
